Experimental data reported in ChEMBL document CHEMBL1629548, “In vitro activities of tigecycline against clinical isolates of Aeromonas, Vibrio, and Salmonella species in Taiwan” (2008).
Converted amounts (≈) assume the structure as drawn.

How the values were obtained:
[1] = system: Vibrio cholerae; assay: Antimicrobial activity against Vibrio cholerae non-O1 assessed as percent tetracyclin-resistant isolate at 0.12 to 16 ug/ml by broth microdilution method; type: functional
[2] = system: Vibrio cholerae; assay: Antimicrobial activity against Vibrio cholerae non-O1 by broth microdilution method; type: functional
How it was run: (§1)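 Tigecycline MICs for clinical isolates (Taiwan) were determined by broth microdilution over 0.03 to 128 μg/ml. A control strain was included, and its MICs had to fall within the recommended range. Susceptible, intermediate and resistant categories were assigned from the MICs using US FDA and EUCAST breakpoints.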

[3] = system: Aeromonas hydrophila; assay: Antimicrobial activity against Aeromonas hydrophila assessed as percent tetracyclin-resistant isolate at 0.25 to >16 ug/ml by broth microdilution method; type: functional
How it was run: (§2)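 Tetracycline MICs for clinical isolates were determined by broth microdilution over 0.03 to 128 μg/ml. The reported value is the rate of isolates not susceptible to tetracycline for each species or serogroup.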

[4] = system: Aeromonas caviae; assay: Antimicrobial activity against Aeromonas caviae assessed as percent tetracyclin-resistant isolate at 0.25 to >16 ug/ml by broth microdilution method; type: functional; how it was run: as §2
[5] = system: Aeromonas sobria; assay: Antimicrobial activity against Aeromonas sobria assessed as percent tetracyclin-resistant isolate at 0.25 to >16 ug/ml by broth microdilution method; type: functional; how it was run: as §2
[6] = system: Aeromonas hydrophila; assay: Antimicrobial activity against Aeromonas hydrophila by broth microdilution method; type: functional
How it was run: (§3)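 Clinical isolates from Taiwan; tigecycline and tetracycline MICs by broth microdilution per CLSI guidelines, tested over 0.03 μg/ml to 128 μg/ml; a control strain was included.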

[7] = system: Aeromonas caviae; assay: Antimicrobial activity against Aeromonas caviae by broth microdilution method; type: functional; how it was run: as §3
[8] = system: Aeromonas sobria; assay: Antimicrobial activity against Aeromonas sobria by broth microdilution method; type: functional; how it was run: as §3
[9] = Antimicrobial activity against Salmonella serotype Choleraesuis assessed as percent tetracyclin-resistant isolate at 1 to >128 ug/ml by broth microdilution method; type: functional, Salmonella enterica subsp. enterica serovar Choleraesuis; how it was run: as §2
[10] = system: Salmonella typhimurium; assay: Antimicrobial activity against Salmonella serotype Typhimurium assessed as percent tetracyclin-resistant isolate at 1 to >128 ug/ml by broth microdilution method; type: functional, Salmonella enterica subsp. enterica serovar Typhimurium; how it was run: as §2
[11] = system: Salmonella; assay: Antimicrobial activity against Salmonella serogroup O7 assessed as percent tetracyclin-resistant isolate at 1 to >128 ug/ml by broth microdilution method; type: functional; how it was run: as §2
[12] = system: Salmonella; assay: Antimicrobial activity against Salmonella serogroup O8 assessed as percent tetracyclin-resistant isolate at 1 to >128 ug/ml by broth microdilution method; type: functional; how it was run: as §2
[13] = system: Salmonella; assay: Antimicrobial activity against Salmonella serogroup O9 assessed as percent tetracyclin-resistant isolate at 1 to >128 ug/ml by broth microdilution method; type: functional; how it was run: as §2
[14] = Antimicrobial activity against Salmonella serotype Choleraesuis by broth microdilution method; type: functional, Salmonella enterica subsp. enterica serovar Choleraesuis; settings: Salmonella enterica; how it was run: as §1
[15] = system: Salmonella typhimurium; assay: Antimicrobial activity against Salmonella serotype Typhimurium by broth microdilution method; type: functional, Salmonella enterica subsp. enterica serovar Typhimurium; settings: Salmonella enterica; how it was run: as §3
[16] = system: Salmonella; assay: Antimicrobial activity against Salmonella serogroup O7 by broth microdilution method; type: functional; how it was run: as §3
[17] = system: Salmonella; assay: Antimicrobial activity against Salmonella serogroup O8 by broth microdilution method; type: functional; how it was run: as §3
[18] = system: Salmonella; assay: Antimicrobial activity against Salmonella serogroup O9 by broth microdilution method; type: functional; how it was run: as §3
[19] = system: Aeromonas sp.; assay: Antimicrobial activity against tetracycline-susceptible Aeromonas sp. isolate by broth microdilution method; type: functional; how it was run: as §3
[20] = system: Aeromonas sp.; assay: Antimicrobial activity against tetracycline-nonsusceptible Aeromonas sp. isolate by broth microdilution method; type: functional; how it was run: as §3
[21] = system: Vibrio; assay: Antimicrobial activity against tetracycline-susceptible Vibrio sp. Isolate by broth microdilution method; type: functional; how it was run: as §3
[22] = system: Vibrio; assay: Antimicrobial activity against tetracycline-nonsusceptible Vibrio sp. Isolate by broth microdilution method; type: functional; how it was run: as §3
[23] = system: Salmonella; assay: Antimicrobial activity against tetracycline-susceptible Salmonella sp. Isolate by broth microdilution method; type: functional; how it was run: as §3
[24] = system: Salmonella; assay: Antimicrobial activity against tetracycline-nonsusceptible Salmonella sp. Isolate by broth microdilution method; type: functional; how it was run: as §3
[25] = system: Aeromonas caviae; assay: Antimicrobial activity against tigecycline-intermediate Aeromonas caviae isolate by broth microdilution method; type: functional; how it was run: as §3

CN(C)[C@@H]1C(O)=C(C(N)=O)C(=O)[C@@]2(O)C(O)=C3C(=O)c4c(O)cccc4[C@@](C)(O)[C@H]3C[C@@H]12 [TETRACYCLINE]
Activity [1]: 8%
MIC90 [2]: 1 µg/mL (≈ 2.25 µM)
Activity [3]: 36%
Activity [4]: 37%
Activity [5]: 57%
MIC90 [6]: 16 µg/mL (≈ 36 µM)
MIC90 [7]: 16 µg/mL (≈ 36 µM)
MIC90 [8]: 16 µg/mL (≈ 36 µM)
Activity [9]: 84%
Activity [10]: 65%
Activity [11]: 38%
Activity [12]: 71%
Activity [13]: 16%
MIC90 [14]: > 128 µg/mL
MIC90 [15]: > 128 µg/mL
MIC90 [16]: > 128 µg/mL
MIC90 [17]: > 128 µg/mL
MIC90 [18]: > 128 µg/mL
MIC [19]: ≤ 4 µg/mL
MIC [20]: ≥ 8 µg/mL
MIC [21]: ≤ 4 µg/mL
MIC [22]: ≥ 8 µg/mL
MIC [23]: ≤ 4 µg/mL
MIC [24]: ≥ 8 µg/mL
MIC [25]: > 128 µg/mL
